Experimental data pooled from the literature.
Target: Serine/threonine-protein kinase PLK3 (PLK3, Homo sapiens, UniProt Q9H4B4)

| Structure (SMILES) | observed | action | technique | tested at | endpoint | value |
| --- | --- | --- | --- | --- | --- | --- |
| O=c1cc(N2CCOCC2)oc2c(-c3ccccc3)cccc12 | cell-free assay | – | – | 0.5 µM | remaining signal | 71.9% |
| O=C1NC(c2ccccn2)Sc2ccccc21 (stereo not shown) | cell-free assay | – | competition with immobilised ligand | 1 µM | remaining binding | 88% |
| COc1cc(-c2cc(-c3ccc(N4CCNCC4)cc3)cnc2C)cc(OC)c1OC | enzyme activity | inhibitor | – | 1 µM | inhibition | 1% |
| Nc1cnc(N2CCc3cc(S(=O)(=O)Nc4c(F)cc(Cl)cc4F)cc(N4CCCC4=O)c32)nc1 | cell-free assay | – | competition with immobilised ligand | 1 µM | remaining binding | 100% |
| Cc1cnc(NC2CCOCC2)nc1-n1cnc(C(=O)NC(CN)c2cc(F)cc(Cl)c2)c1 (stereo not shown) | enzyme activity | inhibitor | radiometric | 1 µM | remaining activity | 88% |
| N#CC1(c2ccccn2)CCN(Cc2cc(C(=O)N3CCCC3)c(=O)n3ccccc23)CC1 | cell-free assay | – | competition with immobilised ligand | 1 µM | remaining binding | 100% |
| CC(C)(O)[C@H]1CC[C@H](Nc2ccc3ncc(-c4cccc(C(F)(F)F)c4)n3n2)CC1 | enzyme activity | inhibitor | – | 1 µM | remaining activity | 102% |
| Cc1sc(C(=O)NC2COC2)cc1-n1cc(NC(=O)Nc2c(F)cccc2Cl)cn1 | enzyme activity | inhibitor | – | 10 µM | remaining activity | 102% |
| COc1cc2ncnc(Nc3ccc(Oc4ccccc4)c(C)c3C)c2cc1OC | enzyme activity | inhibitor | – | 1 µM | inhibition | -16% |
| Nc1ncnc2occ(-c3ccc(NC(=O)Nc4cc(C(F)(F)F)ccc4F)cc3)c12 | cell-free assay | inhibitor | – | 20 µM | remaining signal | 0.05% |
| CN1CCN(c2cnc3c(C4CCN(C(=O)c5ccc(OC(F)(F)F)cc5N)CC4)ncnc3c2)CC1 | cell-free assay | – | competition with immobilised ligand | 1 µM | remaining binding | 100% |
| CCN(CC)CCNC(=O)c1c(C)[nH]c(/C=C2\C(=O)Nc3ccc(F)cc32)c1C | enzyme activity | inhibitor | – | 0.3 µM | inhibition | -10% |
| O=C1NC(=O)c2cc(Nc3ccc(F)cc3)c(Nc3ccc(F)cc3)cc21 | cell-free assay | – | – | 0.5 µM | remaining signal | 98% |
| Cc1ccc(NC(=O)c2ccc(C)c(C(F)(F)F)c2)cc1C#Cc1nn(C2CCC(O)CC2)c2ncnc(N)c12 (stereo not shown) | cell-free assay | – | – | 10 µM | remaining signal | 93% |
| O=C(CSc1nc2nccnc2c(=O)n1CCc1ccccc1)Nc1nccs1 | enzyme activity | inhibitor | – | 10 µM | inhibition | 4% |
| CNC(=O)c1cc(Oc2ccc(NC(=O)Nc3ccc(Cl)c(C(F)(F)F)c3)cc2)ccn1 | enzyme activity | inhibitor | – | 0.3 µM | inhibition | -12% |
| Cc1cc(NC(=O)c2cccc3cc(-c4cccc5[nH]nc(N)c45)ccc23)ccc1F | enzyme activity | inhibitor | – | 0.1 µM | activity vs control | 92% |
| CCS(=O)(=O)c1cc2cc(C[C@@](O)(CC(C)(C)c3ccc(F)cc3C(N)=O)C(F)(F)F)[nH]c2cn1 | cell-free assay | – | competition with immobilised ligand | 1 µM | remaining binding | 99% |
| CC(C)(C)c1nc2c(s1)c1nc(N)ncc1c1ccc(NS(=O)(=O)c3c(F)cccc3F)c(F)c12 | enzyme activity | inhibitor | radiometric | 1 µM | remaining activity | 91% |
| CSc1cccnc1N1CCN(Cc2nc3ccccc3[nH]2)CC1 | cell-free assay | – | competition with immobilised ligand | 1 µM | remaining binding | 80% |
| Cc1ccc(Nc2nccc(N(C)c3ccc4c(C)n(C)nc4c3)n2)cc1S(N)(=O)=O | enzyme activity | inhibitor | – | 10 µM | inhibition | -9% |
| CCCOc1ccc([C@H]2[C@H](C(=O)O)[C@@H](c3ccc4c(c3)OCO4)CN2CC(=O)Nc2c(CC)cccc2CC)cc1 | cell-free assay | – | competition with immobilised ligand | 1 µM | remaining binding | 83% |
| CC/C(=N\NC(=O)NCc1cccc(O)c1)c1ccc(O)c(C)c1O | enzyme activity | inhibitor | – | 0.1 µM | inhibition | 2.5% |
| COc1ccc2c(O[C@@H]3C[C@H]4C(=O)N[C@]5(C(=O)O)CC5/C=C\CCCCC[C@H](NC(=O)OC5CCCC5)C(=O)N4C3)cc(-c3csc(NC(=O)C(C)C)n3)nc2c1C (stereo partly shown) | cell-free assay | – | competition with immobilised ligand | 1 µM | remaining binding | 79% |
| CCCOc1ccc(OC)c(F)c1C(=O)c1ccc(C(=O)N[C@@H]2CNC[C@H]2NC(=O)c2ccc3[nH]ncc3c2)cc1 | enzyme activity | inhibitor | – | 10 µM | remaining activity | 119% |
